One compound from ChEMBL document CHEMBL4229360, “Antimalarial agents against both sexual and asexual parasites stages: structure-activity relationships and biological studies of the Malaria Box compound 1-[5-(4-bromo-2-chlorophenyl)furan-2-yl]-N-[(piperidin-4-yl)methyl]methanamine (MMV019918) and analogues” (Eur J Med Chem, 2018) can be followed below.

Each structure is given as a SMILES string. pIC50: −log10 of the molar value. Active and inactive are the calls of the source. The rule behind the calls is not given here.

A short description of data set [1]: Cardiotoxicity in Langendorff perfused Wistar rat heart assessed as cycle length interval time at 10 uM by electrocardiography (reference value: 217.15 to 242.23 milliseconds). In kind it is toxicity, tissue-based.
Data set [2] has as its system Plasmodium falciparum. In words: Antiplasmodial activity against chloroquine-sensitive Plasmodium falciparum D10 after 72 hrs by lactate dehydrogenase assay. In kind it is functional, organism-based. The settings on record: D10, 72 h. The essentials: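 Asynchronous blood-stage cultures at 1–1.5% parasitemia and 1% final hematocrit in human A+ RBCs, RPMI 1640 with 1% AlbuMax, hypoxanthine, HEPES and glutamine. Serial dilutions from DMSO stocks, final DMSO <1%. Incubated 72 h at 37 °C under 1% O₂/5% CO₂. IC50 is the mean of ≥3 experiments in duplicate.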

The nature of data set [3]: Cardiotoxicity in Langendorff perfused Wistar rat heart assessed as reduction of left ventricular pressure. In kind it is toxicity, tissue-based.
Data set [4] can be described thus: Cardiotoxicity in Langendorff perfused Wistar rat heart assessed as coronary perfusion pressure at 0.1 to 10 uM. Type of data set: toxicity, tissue-based.
A short description of data set [5]: Cardiotoxicity in Langendorff perfused Wistar rat heart assessed as QTc interval time at 0.1 uM by electrocardiography (reference value: 76.45 to 80.07 milliseconds). Type of data set: toxicity, tissue-based.
Data set [6] can be described thus: Cardiotoxicity in Langendorff perfused Wistar rat heart assessed as PQ interval time at 10 uM by electrocardiography (reference value: 41.13 to 42.63 milliseconds). In kind it is toxicity, tissue-based.
Data set [7] can be described thus: Cardiotoxicity in Langendorff perfused Wistar rat heart assessed as frequency of heart rate at 10 uM by electrocardiography (reference value: 247.05 to 275.90 bpm). Type of data set: toxicity, tissue-based.
Data set [8] is described as follows: Cardiotoxicity in Langendorff perfused Wistar rat heart assessed as QRS interval time at 10 uM by electrocardiography (reference value: 13.31 to 14.35 milliseconds). Type of data set: toxicity, tissue-based.
Data set [9] deals with T1, Phosphoethanolamine N-methyltransferase (Plasmodium falciparum, UniProt Q8IDQ9).
T1 sequence (Q8IDQ9 whole entry): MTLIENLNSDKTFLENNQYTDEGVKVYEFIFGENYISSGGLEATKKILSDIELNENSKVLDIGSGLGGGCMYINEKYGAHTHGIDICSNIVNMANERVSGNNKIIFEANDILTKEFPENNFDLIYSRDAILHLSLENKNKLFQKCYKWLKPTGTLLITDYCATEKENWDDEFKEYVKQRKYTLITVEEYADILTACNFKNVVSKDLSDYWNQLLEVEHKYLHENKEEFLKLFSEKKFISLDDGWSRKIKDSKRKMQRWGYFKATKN
In words: Inhibition of plasmodium falciparum phosphoethanolamine N-methyltransferase expressed in Escherichia coli using phosphoethanolamine as substrate and [methyl-14C] SAM by radiochemical assay. The essentials:
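Recombinant PfPMT purified from E. coli, 2 μg per 100 μL reaction. Buffer 0.1 M HEPES-KOH pH 8.0, 2 mM Na2EDTA, 10% glycerol, 5% DMSO, with 30 μM SAM (100 nCi [methyl-14C]SAM) and 55 μM phosphoethanolamine; radiochemical read-out.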

Data set [10] is described as follows: Cardiotoxicity in Langendorff perfused Wistar rat heart assessed as PQ interval time at 1 uM by electrocardiography (reference value: 41.13 to 42.63 milliseconds). Type of data set: toxicity, tissue-based.
Data set [11] relates to Plasmodium berghei. In words: Antimalarial activity against liver stage form of mCherry expressing Plasmodium berghei ANKA sporozoites infected in mouse primary hepatocytes assessed as reduction in parasite load at 0.0625 to 4 uM administered 2 hrs post infection and measured after 48 hrs post infection with medium change at 24 hrs post infection by fluorescent microscopic analysis. In kind it is functional, organism-based. The procedure, abridged: (§1)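 Parasite number and size in unfixed cells by automated microscopy at 48 hpi. Detached cells collected at 65 hpi, counted by fluorescence microscopy, expressed as % of 48 h parasite number. n = 4; one-way ANOVA with Dunnett's test.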

Data set [12] can be described thus: Cardiotoxicity in Langendorff perfused Wistar rat heart assessed as frequency of heart rate at 1 uM by electrocardiography (reference value: 247.05 to 275.90 bpm). In kind it is toxicity, tissue-based.
A short description of data set [13]: Cardiotoxicity in Langendorff perfused Wistar rat heart assessed as QRS interval time at 0.1 uM by electrocardiography (reference value: 13.31 to 14.35 milliseconds). Type of data set: toxicity, tissue-based.
Data set [14] can be described thus: Cardiotoxicity in Langendorff perfused Wistar rat heart assessed as frequency of heart rate at 3 uM by electrocardiography (reference value: 247.05 to 275.90 bpm). In kind it is toxicity, tissue-based.
The subject of data set [15] is Plasmodium berghei. In words: Antimalarial activity against liver stage form of mCherry expressing Plasmodium berghei ANKA sporozoites infected in mouse primary hepatocytes assessed as reduction in parasite size at 0.0625 to 4 uM administered 2 hrs post infection and measured after 48 hrs post infection with medium change at 24 hrs post infection by fluorescent microscopic analysis. Type of data set: functional, organism-based. The essentials:
as §1

Data set [16] can be described thus: Cardiotoxicity in Langendorff perfused Wistar rat heart assessed as QRS interval time at 1 uM by electrocardiography (reference value: 13.31 to 14.35 milliseconds). Type of data set: toxicity, tissue-based.
Data set [17] can be described thus: Cardiotoxicity in Langendorff perfused Wistar rat heart assessed as frequency of heart rate at 0.1 uM by electrocardiography (reference value: 247.05 to 275.90 bpm). In kind it is toxicity, tissue-based.
Data set [18] deals with Plasmodium falciparum. The data set is described as follows: Gametocytocidal activity against Plasmodium falciparum 3D7 elo1-pfs16-CBG99 late-stage (4 to 5) gametocytes assessed as inhibition of parasite viability after 72 hrs by luciferase reporter assay. In kind it is functional, organism-based. As to conditions: 3D7 elo1-pfs16-CBG99, 72 h. The procedure, abridged:
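Transgenic 3D7elo1-pfs16-CBG99 gametocytes express CBG99 luciferase from the pfs16 promoter. Stage IV–V gametocytes (Giemsa-checked) were exposed at day 8–10 after NAG addition to serial dilutions in complete medium for 72 h. Samples at 2% haematocrit were then mixed 1:1 with D-luciferin (1 mM, pH 5.5 citrate) for 10 min and luminescence was read. IC50 came from non-linear regression, mean of ≥3 experiments in duplicate.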

Data set [19] in a line: Cardiotoxicity in Langendorff perfused Wistar rat heart assessed as cycle length interval time at 0.1 uM by electrocardiography (reference value: 217.15 to 242.23 milliseconds). Type of data set: toxicity, tissue-based.
The nature of data set [20]: Cytotoxicity against mouse NIH/3T3 cells after 24 hrs by neutral red uptake assay. In kind it is cell-based, NIH3T3. The settings on record: read-out: TC50. The procedure, abridged: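 NIH3T3 cells exposed for 24 h; viability by neutral red uptake. Mean of three experiments, six replicates each.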
Data set [21] concerns the target Voltage-dependent L-type calcium channel subunit alpha-1C (Rattus norvegicus, UniProt P22002). The data set is described as follows: Inhibition of CaV1.2 channel in rat tail artery myocytes assessed as reduction in Ba2+ current at -50 mV holding potential by whole-cell patch-clamp assay. In kind it is cell-based. The procedure, abridged:
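Freshly isolated rat tail artery smooth muscle cells (collagenase digestion), whole-cell patch clamp at 20–22 °C. External solution: 5 mM Ba2+, 30 mM TEA; Cs+-based internal solution, pH 7.4. Currents from 250-ms pulses to 0 mV from Vh −50 mV at 0.067 Hz, after 7–10 min stabilisation. Leak corrected with 10 μM nifedipine. Peak current as % of control; n = 3–6 cells from ≥3 animals.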

Data set [22] can be described thus: Cardiotoxicity in Langendorff perfused Wistar rat heart assessed as cycle length interval time at 3 uM by electrocardiography (reference value: 217.15 to 242.23 milliseconds). In kind it is toxicity, tissue-based.
The test system of data set [23] is Plasmodium berghei. The data set is described as follows: Antimalarial activity against liver stage form of mCherry expressing Plasmodium berghei ANKA sporozoites infected in mouse primary hepatocytes assessed as inhibition of detached cell formation rate at 0.0625 to 4 uM administered 2 hrs post infection and measured after 48 hrs post infection with medium change at 24 hrs post infection by fluorescent microscopic analysis. Type of data set: functional, organism-based. The procedure, abridged:
as §1

Chain of Voltage-dependent L-type calcium channel subunit alpha-1C (P22002 whole entry): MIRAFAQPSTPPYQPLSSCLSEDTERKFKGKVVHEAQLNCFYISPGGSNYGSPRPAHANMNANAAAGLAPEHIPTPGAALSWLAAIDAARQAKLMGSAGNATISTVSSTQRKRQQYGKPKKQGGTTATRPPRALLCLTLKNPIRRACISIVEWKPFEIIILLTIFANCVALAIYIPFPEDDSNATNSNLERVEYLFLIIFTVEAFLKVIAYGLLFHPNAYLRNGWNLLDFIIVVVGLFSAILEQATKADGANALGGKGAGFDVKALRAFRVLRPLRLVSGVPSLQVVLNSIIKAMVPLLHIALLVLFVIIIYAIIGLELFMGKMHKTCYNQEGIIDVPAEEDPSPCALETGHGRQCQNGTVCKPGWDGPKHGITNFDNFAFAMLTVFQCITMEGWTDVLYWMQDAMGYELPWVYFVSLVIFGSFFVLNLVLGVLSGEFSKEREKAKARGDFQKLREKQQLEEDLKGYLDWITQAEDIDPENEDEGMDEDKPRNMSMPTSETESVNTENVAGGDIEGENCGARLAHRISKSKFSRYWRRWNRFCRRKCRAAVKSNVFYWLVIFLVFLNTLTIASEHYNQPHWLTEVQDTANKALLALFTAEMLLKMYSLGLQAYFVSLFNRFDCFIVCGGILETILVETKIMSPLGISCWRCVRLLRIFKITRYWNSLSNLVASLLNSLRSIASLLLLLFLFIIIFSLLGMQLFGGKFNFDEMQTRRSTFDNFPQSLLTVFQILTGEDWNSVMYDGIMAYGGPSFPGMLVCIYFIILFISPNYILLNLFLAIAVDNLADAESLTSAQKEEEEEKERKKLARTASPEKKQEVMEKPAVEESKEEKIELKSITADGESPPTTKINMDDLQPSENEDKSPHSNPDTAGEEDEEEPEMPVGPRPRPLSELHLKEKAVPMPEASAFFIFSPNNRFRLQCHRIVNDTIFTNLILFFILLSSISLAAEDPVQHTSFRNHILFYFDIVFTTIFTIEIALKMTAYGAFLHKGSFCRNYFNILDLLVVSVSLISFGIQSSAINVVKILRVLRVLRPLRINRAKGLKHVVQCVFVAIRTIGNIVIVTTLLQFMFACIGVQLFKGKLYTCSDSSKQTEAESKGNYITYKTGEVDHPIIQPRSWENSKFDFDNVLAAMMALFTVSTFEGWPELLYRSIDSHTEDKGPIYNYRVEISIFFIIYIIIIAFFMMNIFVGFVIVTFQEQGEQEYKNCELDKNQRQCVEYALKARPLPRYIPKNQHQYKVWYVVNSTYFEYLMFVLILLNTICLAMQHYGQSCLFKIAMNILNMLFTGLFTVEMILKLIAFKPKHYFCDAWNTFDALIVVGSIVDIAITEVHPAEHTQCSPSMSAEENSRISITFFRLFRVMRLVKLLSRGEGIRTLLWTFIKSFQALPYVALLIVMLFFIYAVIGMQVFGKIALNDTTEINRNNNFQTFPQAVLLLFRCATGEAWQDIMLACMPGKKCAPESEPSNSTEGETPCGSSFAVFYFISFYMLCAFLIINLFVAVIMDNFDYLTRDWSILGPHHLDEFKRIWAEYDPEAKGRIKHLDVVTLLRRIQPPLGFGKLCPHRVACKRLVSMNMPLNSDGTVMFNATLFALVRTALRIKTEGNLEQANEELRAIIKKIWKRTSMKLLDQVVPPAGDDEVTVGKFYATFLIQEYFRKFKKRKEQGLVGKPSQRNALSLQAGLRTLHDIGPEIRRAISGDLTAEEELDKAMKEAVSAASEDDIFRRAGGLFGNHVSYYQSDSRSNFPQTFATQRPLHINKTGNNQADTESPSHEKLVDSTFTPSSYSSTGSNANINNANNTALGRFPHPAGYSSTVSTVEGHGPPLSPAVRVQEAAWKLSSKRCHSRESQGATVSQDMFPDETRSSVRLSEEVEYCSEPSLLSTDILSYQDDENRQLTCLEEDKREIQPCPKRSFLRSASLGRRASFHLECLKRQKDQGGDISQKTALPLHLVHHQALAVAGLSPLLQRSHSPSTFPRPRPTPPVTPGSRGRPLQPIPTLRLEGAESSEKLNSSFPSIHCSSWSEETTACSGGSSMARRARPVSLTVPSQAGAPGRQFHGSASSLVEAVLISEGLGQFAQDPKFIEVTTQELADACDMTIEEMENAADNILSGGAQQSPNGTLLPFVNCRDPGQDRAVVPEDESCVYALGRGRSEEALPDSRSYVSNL

Take `Clc1ccc(-c2ccc(CNCC3CCNCC3)o2)c(-c2ccccc2)c1`: the Time is 232.2 ms in data set [1]; 74.92 ms in [5]; 65.08 ms in data set [6]; 17.91 ms in data set [8]; 41.59 ms in data set [10]; 14.2 ms in data set [13]. Besides, the results for the Time in [16], in data set [19] and in [22] were 13.7 ms, 218.32 ms and 216.73 ms, respectively. Also, the pIC50 was 6.06 in the data set on Plasmodium falciparum [2], 4.35 in data set [9], 5.85 with Plasmodium falciparum [18] and 5.48 in data set [21]. The Activity entry in data set [3] is “Dose-dependent effect”; in data set [4], “Non-Toxic”; in data set [7], 259.41 bpm; in data set [12], 275.47 bpm; in [14] it was 276.4 bpm; in [17] it was 276.19 bpm. Moreover, the outcome in the data set with Plasmodium berghei [11], in the data set on Plasmodium berghei [15] and in the data set with Plasmodium berghei [23] was inactive. The CC50 at 24 h in data set [20] came out at 20 µM. Moreover, the “inhibition (INH)” value in data set [21] (rat) was “Dose-dependent effect”.
